Test results as given in ChEMBL document CHEMBL1148940, “New luffariellolide derivatives from the Indonesian sponge Acanthodendrilla sp” (2004).
≈ marks a conversion by molar mass, not a printed value. Calls of active or inactive are those of the source.

Columns and labels:
Staphylococcus aureus [1] = assay: Antimicrobial activity against Staphylococcus aureus ATCC 25923 at 5 ug/disk after 24 hrs; assay type: functional
How it was run: (§1)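 Agar plate disk diffusion: disks impregnated with test sample (5 or 10 µg per disk) placed on agar plates previously inoculated with the organism, with solvent controls. Plates incubated 24 h at 37 °C. Read-out is the diameter (mm) of the clear inhibition zone around the disk. A sample is scored active when the zone exceeds 7 mm.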

Bacillus subtilis [2] = assay: Antimicrobial activity against Bacillus subtilis DSM 2109 at 5 ug/disk after 24 hrs; assay type: functional; conditions: for zone of inhibition at 5 µg/disc: DSM 2109, 24 h, read-out: IZ
How it was run: (§2)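 Agar plate disk diffusion: disks impregnated with sample (5 or 10 µg per disk) placed on agar plates pre-inoculated with the test organism; solvent controls run against each organism. Plates incubated at 37 °C for 24 h, then clear inhibition zones around the disk measured in mm; sample scored active when zone exceeded 7 mm.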

Escherichia coli [3] = assay: Antimicrobial activity against Escherichia coli DSM 10290 at 5 ug/disk after 24 hrs; assay type: functional; how it was run: as §1
Candida albicans [4] = assay: Antimicrobial activity against Candida albicans at 5 ug/disk after 24 hrs; assay type: functional; how it was run: as §2
Cladosporium herbarum [5] = assay: Antimicrobial activity against Cladosporium herbarum DSM 63422 at 5 ug/disk after 24 hrs; assay type: functional, organism-based; how it was run: as §2
Bacillus subtilis [6] = assay: Antimicrobial activity against Bacillus subtilis DSM 2109 at 10 ug/disk after 24 hrs; assay type: functional; conditions: DSM 2109, 24 h, read-out: IZ; how it was run: as §2
Escherichia coli [7] = assay: Antimicrobial activity against Escherichia coli DSM 10290 at 10 ug/disk after 24 hrs; assay type: functional; conditions: for zone of inhibition at 10 µg/disc: DSM 10290, 24 h, read-out: IZ; how it was run: as §2
Candida albicans [8] = assay: Antimicrobial activity against Candida albicans at 10 ug/disk after 24 hrs; assay type: functional; conditions: read-out: IZ; how it was run: as §2
Cladosporium herbarum [9] = assay: Antimicrobial activity against Cladosporium herbarum DSM 63422 at 10 ug/disk after 24 hrs; assay type: functional; conditions: for zone of inhibition at 10 µg/disc: DSM 63422, 24 h, read-out: IZ; how it was run: as §2
L5178Y = assay: Cytotoxicity against mouse L5178Y cells by MTT assay; assay type: functional; conditions: read-out: ED50 (the source's name)
PC-12 = assay: Cytotoxicity against rat PC12 cells by MTT assay; assay type: functional, cell-based
HeLa = assay: Cytotoxicity against human HeLa cells by MTT assay; assay type: functional, cell-based
Staphylococcus aureus [10] = assay: Antimicrobial activity against Staphylococcus aureus ATCC 25923 at 10 ug/disk after 24 hrs; conditions: for zone of inhibition at 10 µg/disc: ATCC 25923, 24 h, read-out: IZ
Cladosporium herbarum [11] = assay: Antimicrobial activity against Cladosporium herbarum DSM 63422 by serial dilution assay; assay type: functional

| Molecule | Activity (Staphylococcus aureus [1]) | Activity (Escherichia coli [3]) | Activity (Cladosporium herbarum [5]) | zone of inhibition at 10 µg/disc (Bacillus subtilis [6]) [mm] | zone of inhibition at 10 µg/disc (Candida albicans [8]) [mm] | zone of inhibition at 10 µg/disc (Cladosporium herbarum [9]) [mm] | EC50 (L5178Y) [µg/mL] | Activity (PC-12) | Activity (HeLa) | zone of inhibition at 10 µg/disc (Staphylococcus aureus [10]) [mm] | Activity (Candida albicans [4]) | zone of inhibition at 10 µg/disc (Escherichia coli [7]) [mm] | further results |
| --- | --- | --- | --- | --- | --- | --- | --- | --- | --- | --- | --- | --- | --- |
| COC1OC(=O)C=C1CC/C=C(\C)CC/C=C(\C)CCC1=C(C)CCCC1(C)C (stereo not given) | inactive | inactive | inactive | 9 | 9 | 15 | 0.7 (≈ 1.75 µM) | inactive | inactive | 10 |  |  | zone of inhibition at 5 µg/disc (Bacillus subtilis [2]): 7 mm; zone of inhibition at 5 µg/disc (Candida albicans [4]; read-out: IZ): 9 mm; Activity (Escherichia coli [7]): inactive |
| CCOC1OC(=O)C=C1CC/C=C(\C)CC/C=C(\C)CCC1=C(C)CCCC1(C)C (stereo not given) | inactive | inactive | inactive | 7 | 9 |  | > 100 | inactive | inactive |  | inactive | 12 | Activity (Bacillus subtilis [2]): inactive; Activity (Cladosporium herbarum [9]): inactive; Activity (Staphylococcus aureus [10]): inactive |
| CC1=C(CC/C(C)=C/CC/C(C)=C/CCC2=CC(=O)OC2O)C(C)(C)CCC1=O (stereo not given) [ACANTHOLIDE B] | inactive | inactive | inactive | 12 | 10 | 10 | > 10 | inactive | inactive | 10 | inactive | 9 | Activity (Bacillus subtilis [2]): inactive |
| CC(=O)[C@]1(CC/C(C)=C/CC/C(C)=C/CCC2=CC(=O)OC2O)[C@@H](O)CCC1(C)C (stereo not given in full) [ACANTHOLIDE D] |  |  |  |  |  |  | > 10 | inactive | inactive |  |  |  |  |
| CC(=O)[C@]1(CC/C(C)=C/CC/C(C)=C/CCC2=CC(=O)OC2O)[C@H](O)CCC1(C)C (stereo not given in full) [ACANTHOLIDE E] |  |  |  |  |  |  | 7 (≈ 16.7 µM) | inactive | inactive |  |  |  |  |
| CC1=C(CC/C(C)=C/CC/C(C)=C/CCC2=CC(=O)OC2O)C(C)(C)CCC1 (stereo not given) [LUFFARIELLOLIDE] |  |  | inactive | 12 | 10 | 20 | 3.3 (≈ 8.54 µM) | inactive | inactive | 11 | inactive | 10 | zone of inhibition at 5 µg/disc (Staphylococcus aureus [1]; ATCC 25923, 24 h, read-out: IZ): 7 mm; zone of inhibition at 5 µg/disc (Bacillus subtilis [2]): 7 mm; zone of inhibition at 5 µg/disc (Escherichia coli [3]; DSM 10290, 24 h, read-out: IZ): 7 mm; MIC (Cladosporium herbarum [11]): 10.4 µg/mL (≈ 26.9 µM) |
| NYSTATIN |  |  |  |  |  |  |  |  |  |  |  |  | MIC (Cladosporium herbarum [11]): 1.06 µg/mL |
